Laboratory results published in ChEMBL document CHEMBL1152489, “Synthesis and biological evaluation of a novel series of 1,5-benzothiazepine derivatives as potential antimicrobial agents” (2009).
Activity calls are given as the source filed them. The rule behind the calls is not given here.

Legend:
[1] = tested on: Staphylococcus epidermidis; assay: Antibacterial activity against Staphylococcus epidermidis ATCC 26069 at 50 ug/disk after 24 hrs by disk diffusion method; assay type: functional; conditions: for zone of inhibition at 50 µg/disc: ATCC 26069, 24 h, read-out: IZ
Outline: (§1)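 Disk diffusion on media seeded with the organism. Sterile paper discs (6 mm) carried test compound dissolved in DMSO at 12.5, 50, 100 or 200 µg/disc. DMSO-only discs served as controls. Plates were incubated 24 h at 37 °C. The read-out is the growth-inhibition zone diameter in mm, averaged over three trials (±1 mm).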

Staphylococcus aureus [2] = assay: Antibacterial activity against Staphylococcus aureus ATCC 25923 at <12.5 ug/disk after 24 hrs by disk diffusion method; assay type: functional, organism-based; outline: as §1
Candida albicans [3] = assay: Antifungal activity against Candida albicans ATCC 10231 at <12.5 ug/disk after 24 hrs by disk diffusion method; assay type: functional, organism-based; outline: as §1
[4] = tested on: Staphylococcus epidermidis; assay: Antibacterial activity against Staphylococcus epidermidis ATCC 26069 after 24 hrs by disk diffusion method; assay type: functional, organism-based; outline: as §1
Staphylococcus aureus [5] = assay: Antibacterial activity against Staphylococcus aureus ATCC 25923 at 100 ug/disk after 24 hrs by disk diffusion method; assay type: functional; conditions: ATCC 25923, 24 h, read-out: IZ; outline: as §1
Escherichia coli [6] = assay: Antibacterial activity against Escherichia coli ATCC 44752 at 200 ug/disk after 24 hrs by disk diffusion method; assay type: functional, organism-based; outline: as §1
Staphylococcus aureus [7] = assay: Antibacterial activity against Staphylococcus aureus ATCC 25923 after 24 hrs by disk diffusion method; assay type: functional, organism-based; outline: as §1
Escherichia coli [8] = assay: Antibacterial activity against Escherichia coli ATCC 44752 at 100 ug/disk after 24 hrs by disk diffusion method; assay type: functional, organism-based; outline: as §1
[9] = tested on: Staphylococcus epidermidis; assay: Antibacterial activity against Staphylococcus epidermidis ATCC 26069 at <12.5 ug/disk after 24 hrs by disk diffusion method; assay type: functional, organism-based; outline: as §1
Candida albicans [10] = assay: Antifungal activity against Candida albicans ATCC 10231 at 200 ug/disk after 24 hrs by disk diffusion method; assay type: functional; conditions: ATCC 10231, 24 h, read-out: IZ; outline: as §1
Staphylococcus aureus [11] = assay: Antibacterial activity against Staphylococcus aureus ATCC 25923 at 50 ug/disk after 24 hrs by disk diffusion method; assay type: functional; conditions: ATCC 25923, 24 h, read-out: IZ; outline: as §1
Candida albicans [12] = assay: Antifungal activity against Candida albicans ATCC 10231 at 100 ug/disk after 24 hrs by disk diffusion method; assay type: functional; conditions: ATCC 10231, 24 h, read-out: IZ; outline: as §1
Staphylococcus aureus [13] = assay: Antibacterial activity against Staphylococcus aureus ATCC 25923 at 200 ug/disk after 24 hrs by disk diffusion method; assay type: functional; conditions: ATCC 25923, 24 h, read-out: IZ; outline: as §1
Escherichia coli [14] = assay: Antibacterial activity against Escherichia coli ATCC 44752 at 50 ug/disk after 24 hrs by disk diffusion method; assay type: functional, organism-based; outline: as §1
[15] = tested on: Staphylococcus epidermidis; assay: Antibacterial activity against Staphylococcus epidermidis ATCC 26069 at 100 ug/disk after 24 hrs by disk diffusion method; assay type: functional; conditions: ATCC 26069, 24 h, read-out: IZ; outline: as §1
Candida albicans [16] = assay: Antifungal activity against Candida albicans ATCC 10231 at 50 ug/disk after 24 hrs by disk diffusion method; assay type: functional; conditions: for zone of inhibition at 50 µg/disc: ATCC 10231, 24 h, read-out: IZ; outline: as §1
Candida albicans [17] = assay: Antifungal activity against Candida albicans ATCC 10231 after 24 hrs by disk diffusion method; assay type: functional, organism-based; outline: as §1
[18] = tested on: Staphylococcus epidermidis; assay: Antibacterial activity against Staphylococcus epidermidis ATCC 26069 at 200 ug/disk after 24 hrs by disk diffusion method; assay type: functional; conditions: ATCC 26069, 24 h, read-out: IZ; outline: as §1
Staphylococcus aureus [19] = assay: Antibacterial activity against Staphylococcus aureus ATCC 25923 at 30 ug/disk after 24 hrs by disk diffusion method; assay type: functional; conditions: ATCC 25923, 24 h, read-out: IZ
Outline: (§2)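 Disc diffusion: sterile 6 mm paper discs impregnated with compound dissolved in DMSO, placed on the surface of medium inoculated with the microorganism; DMSO-only discs served as controls. Plates were incubated at 37 °C for 24 h. Growth-inhibition zone diameter (mm) was read and averaged over three trials.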

Escherichia coli [20] = assay: Antibacterial activity against Escherichia coli ATCC 44752 at 30 ug/disk after 24 hrs by disk diffusion method; assay type: functional; conditions: ATCC 44752, 24 h, read-out: IZ; outline: as §2
[21] = tested on: Staphylococcus epidermidis; assay: Antibacterial activity against Staphylococcus epidermidis ATCC 26069 at 30 ug/disk after 24 hrs by disk diffusion method; assay type: functional; conditions: ATCC 26069, 24 h, read-out: IZ; outline: as §2
Candida albicans [22] = assay: Antifungal activity against Candida albicans ATCC 10231 at 25 ug/disk after 24 hrs by disk diffusion method; assay type: functional; conditions: ATCC 10231, 24 h, read-out: IZ; outline: as §2

Row | SMILES | zone of inhibition at 50 µg/disc [1] [mm] | zone of inhibition at 100 µg/disc (Staphylococcus aureus [5]) [mm] | inhibition zone (IZ) (Escherichia coli [6]) | inhibition zone (IZ) (Escherichia coli [8]) | zone of inhibition at 200 µg/disc (Candida albicans [10]) [mm] | zone of inhibition at 50 µg/disc (Staphylococcus aureus [11]) [mm] | zone of inhibition at 100 µg/disc (Candida albicans [12]) [mm] | zone of inhibition at 200 µg/disc (Staphylococcus aureus [13]) [mm] | inhibition zone (IZ) (Escherichia coli [14]) | zone of inhibition at 100 µg/disc [15] [mm] | zone of inhibition at 50 µg/disc (Candida albicans [16]) [mm] | zone of inhibition at 200 µg/disc [18] [mm] | other results
1 | CCOC(=O)C1C(C)=Nc2ccccc2SC1c1ccc(O)cc1 (stereo not drawn) | 10 | 15 | inactive | inactive | 30 | 7 | 24 | 18 | inactive | 16 | 14 | 20 | Activity (Staphylococcus aureus [2]): inactive; Activity (Candida albicans [3]): inactive; Activity [4]: Dose-dependent effect; Activity (Staphylococcus aureus [7]): Dose-dependent effect; Activity [9]: inactive; Activity (Candida albicans [17]): Dose-dependent effect
2 | CN[C@H](CC(C)C)C(=O)N[C@H]1C(=O)N[C@@H](CC(N)=O)C(=O)N[C@H]2C(=O)N[C@H]3C(=O)N[C@H](C(=O)N[C@H](C(=O)O)c4cc(O)cc(O)c4-c4cc3ccc4O)[C@H](O)c3ccc(c(Cl)c3)Oc3cc2cc(c3O[C@@H]2O[C@H](CO)[C@@H](O)[C@H](O)[C@H]2O[C@H]2C[C@](C)(N)[C@H](O)[C@H](C)O2)Oc2ccc(cc2Cl)[C@H]1O [VANCOMYCIN] |  |  |  |  |  |  |  |  |  |  |  |  | zone of inhibition at 30 µg/disc (Staphylococcus aureus [19]): 18 mm; zone of inhibition at 30 µg/disc (Escherichia coli [20]): 8 mm; zone of inhibition at 30 µg/disc [21]: 18 mm
3 | OC(Cn1cncn1)(Cn1cncn1)c1ccc(F)cc1F [FLUCONAZOLE] |  |  |  |  |  |  |  |  |  |  |  |  | zone of inhibition at 25 µg/disc (Candida albicans [22]): 23 mm
4 | CC(=O)C1=C(C)Nc2ccccc2SC1c1ccccc1 (stereo not drawn) |  | 8 | inactive | inactive | 10 | 6.5 | 7 | 11 | inactive | 7 |  | 10 | inhibition zone (IZ) [1]: inactive; inhibition zone (IZ) (Candida albicans [16]): inactive
5 | CC(=O)C1=C(C)Nc2ccccc2SC1c1ccc(O)cc1 (stereo not drawn) | 11 | 9.5 | inactive | inactive | 17 | 7 | 17 | 10 | inactive | 11 | 15 | 12 | 
6 | COc1ccc(C2Sc3ccccc3NC(C)=C2C(C)=O)cc1 (stereo not drawn) |  | 7 | inactive | inactive | 11 | 6.5 | 9 | 10 | inactive | 7 | 8 | 10 | inhibition zone (IZ) [1]: inactive
7 | CC(=O)C1=C(C)Nc2ccccc2SC1c1ccc(Cl)cc1 (stereo not drawn) | 17 | 14 | inactive | inactive | 24 | 12 | 21 | 15 | inactive | 17 | 18 | 19 | Activity (Staphylococcus aureus [2]): inactive; Activity (Candida albicans [3]): inactive; Activity [4]: Dose-dependent effect; Activity (Staphylococcus aureus [7]): Dose-dependent effect; Activity [9]: inactive; Activity (Candida albicans [17]): Dose-dependent effect
8 | CC(=O)C1=C(C)Nc2ccccc2SC1c1ccc(C)cc1 (stereo not drawn) | 7 | 9 | inactive | inactive | 23 | 7 | 16 | 10 | inactive | 7 | 16 | 7 | 
